Measurements reported in ChEMBL document CHEMBL3351816, “Structure-based optimization of a peptidyl inhibitor against calcineurin-nuclear factor of activated T cell (NFAT) interaction” (J Med Chem, 2014).
pIC50, pKd: −log10 of the molar value. Activity calls are given as the source filed them. No cut-off for these calls is given here. Numbered stars: 1 amine (or outer) side, 2 acyl side, 3 side chain; on linkers, the order of the positions; unused ones are H or OH. Square brackets hold non-standard residues; d marks the D form. Peptide text beside a SMILES is read from it. X1 = CC1(C)SC[C@@H](C(=O)[*:2])N1[*:1]; Tle = CC(C)(C)[C@H](N)C(=O)O

Tests used:
[1] = Half life in 25% human serum at 37 degC; format: ADME
Summary of the method: (§1)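 Peptides were incubated in diluted human serum (25%) at 37 °C for up to 6 h. The amount of intact peptide remaining was monitored over time by HPLC.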

Homo sapiens = organism: Homo sapiens; assay: (§2) Inhibition of FITC-labelled […] binding to calcineurin (unknown origin) by modified fluorescence anisotropy assay
[2] = as §2; set-up: species or system Homo sapiens
[3] = Binding affinity to GST-calcineurin fusion protein substrate docking site (unknown origin) expressed in Escherichia coli BL21 cells by fluorescence anisotropy assay; set-up: species or system Homo sapiens
Summary of the method: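 GST–CN fusion expressed in E. coli BL21, glutathione-Sepharose purified. FA read at ex 485/em 525 nm; KD from fitting FA versus CN concentration with correction for fluorophore–protein interaction.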

Serum [4] = assay: Drug metabolism in 25% human serum at 37 degC at 6 hrs; format: ADME, cell-free; summary of the method: as §1
HeLa = assay: Inhibition of calcineurin in human HeLa cells assessed as blocked of GFP-NFAT translocation at 500 nM prior to ionomycin treatment by fluorescence based confocal microscopy in presence of ionomycin; format: cell-based
Summary of the method: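 HeLa cells stably expressing GFP–NFAT1 pretreated with R11-conjugated peptide (500 nM), then stimulated with ionomycin. Time-lapse live-cell confocal imaging; increase in nuclear fluorescence after 10 min ionomycin compared with inhibitor-free control (100%). Mean ± SD from at least 30 cells; two-tailed t test.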

[5] = target: Growth factor receptor-bound protein 2 (Homo sapiens) (UniProt P62993); assay: Binding affinity to SH2 domain of Grb2 (unknown origin)
Serum [6] = assay: Drug metabolism in 25% human serum assessed as compound remaining at 37 degC; format: ADME, cell-free
Summary of the method: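 Peptide incubated in human serum diluted to 25% at 37 °C; remaining intact peptide quantified by HPLC over time up to 6 h.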

[7] = test system: GTPase KRas (Homo sapiens), P01116 [G12V]; assay: Binding affinity to K-Ras G12V mutant (unknown origin)
Sequence of GTPase KRas (Homo sapiens), P01116 [G12V] (P01116 whole entry G12V): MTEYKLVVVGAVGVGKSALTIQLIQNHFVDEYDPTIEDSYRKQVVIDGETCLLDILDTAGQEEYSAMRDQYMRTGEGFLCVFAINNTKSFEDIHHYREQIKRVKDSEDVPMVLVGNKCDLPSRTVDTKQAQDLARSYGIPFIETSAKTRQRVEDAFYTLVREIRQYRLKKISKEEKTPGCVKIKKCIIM

[8] = target: T1, Tyrosine-protein phosphatase non-receptor type 1 (Homo sapiens, UniProt P18031); assay: Binding affinity to PTP1B (unknown origin)
T1 sequence (P18031 whole entry): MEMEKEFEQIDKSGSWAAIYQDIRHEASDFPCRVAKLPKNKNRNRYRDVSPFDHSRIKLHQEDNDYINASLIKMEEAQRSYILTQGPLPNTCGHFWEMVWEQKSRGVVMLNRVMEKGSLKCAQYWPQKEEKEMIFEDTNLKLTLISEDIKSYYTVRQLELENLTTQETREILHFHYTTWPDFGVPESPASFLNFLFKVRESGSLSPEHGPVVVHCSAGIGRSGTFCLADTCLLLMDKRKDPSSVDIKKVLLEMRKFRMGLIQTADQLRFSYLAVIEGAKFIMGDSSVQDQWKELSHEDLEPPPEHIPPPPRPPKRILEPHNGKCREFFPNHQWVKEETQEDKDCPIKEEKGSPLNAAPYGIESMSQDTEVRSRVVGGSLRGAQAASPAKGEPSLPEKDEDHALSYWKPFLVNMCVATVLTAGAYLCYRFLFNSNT

Albumin = Albumin (Bos taurus, UniProt P02769); assay: Binding affinity to bovine serum albumin; format: ADME; conditions: cattle, isolated protein
Sequence of Albumin (P02769 whole entry): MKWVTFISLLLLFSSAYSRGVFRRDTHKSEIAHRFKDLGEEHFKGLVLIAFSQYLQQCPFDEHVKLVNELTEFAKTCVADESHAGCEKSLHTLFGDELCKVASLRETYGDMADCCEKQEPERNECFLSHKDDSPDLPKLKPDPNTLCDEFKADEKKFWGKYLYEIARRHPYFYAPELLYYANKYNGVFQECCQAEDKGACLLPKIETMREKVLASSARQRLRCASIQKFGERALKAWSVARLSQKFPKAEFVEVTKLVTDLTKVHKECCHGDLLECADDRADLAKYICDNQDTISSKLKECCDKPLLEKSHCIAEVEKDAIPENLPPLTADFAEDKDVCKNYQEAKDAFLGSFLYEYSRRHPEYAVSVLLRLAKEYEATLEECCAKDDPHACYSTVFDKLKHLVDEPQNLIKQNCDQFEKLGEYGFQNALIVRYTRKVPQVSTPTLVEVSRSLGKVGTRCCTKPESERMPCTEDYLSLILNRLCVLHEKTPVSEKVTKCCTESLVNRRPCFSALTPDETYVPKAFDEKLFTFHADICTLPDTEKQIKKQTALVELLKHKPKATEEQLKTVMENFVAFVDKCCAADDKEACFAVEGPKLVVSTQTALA

[9] = target: Tyrosine-protein phosphatase non-receptor type 6 (Homo sapiens, UniProt P29350); assay: Binding affinity to SHP1 (unknown origin)
Sequence of Tyrosine-protein phosphatase non-receptor type 6 (P29350 whole entry): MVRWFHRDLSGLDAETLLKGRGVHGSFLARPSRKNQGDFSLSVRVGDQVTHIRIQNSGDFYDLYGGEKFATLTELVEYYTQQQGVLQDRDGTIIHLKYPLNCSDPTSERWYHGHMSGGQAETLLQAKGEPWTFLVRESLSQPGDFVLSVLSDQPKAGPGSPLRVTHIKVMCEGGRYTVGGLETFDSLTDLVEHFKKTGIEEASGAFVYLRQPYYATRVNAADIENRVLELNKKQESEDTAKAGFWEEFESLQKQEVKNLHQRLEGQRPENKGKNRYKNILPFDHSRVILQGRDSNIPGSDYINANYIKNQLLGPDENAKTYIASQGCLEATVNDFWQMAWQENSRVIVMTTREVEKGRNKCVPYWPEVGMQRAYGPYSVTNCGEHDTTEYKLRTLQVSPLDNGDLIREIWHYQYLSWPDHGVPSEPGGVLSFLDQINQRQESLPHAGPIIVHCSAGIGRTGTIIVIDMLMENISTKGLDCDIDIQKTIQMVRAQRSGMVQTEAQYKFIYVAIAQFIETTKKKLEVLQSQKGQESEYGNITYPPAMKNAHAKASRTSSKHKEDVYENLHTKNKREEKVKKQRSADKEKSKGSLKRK

inhibition (Homo sapiens)	pIC50 [2]	Compound	pKd [3]	inhibition (HeLa) [%]	other results
		CCCOC(=O)CNC(=O)[C@H](CCC(=O)O)NC(=O)[C@H](CCC(=O)O)NC(=O)[C@H](Cc1cnc[nH]1)NC(=O)[C@@H]1CSC(C)(C)N1C(=O)CNC(=O)[C@@H](NC(=O)[C@@H](NC(=O)[C@@H](NC(=O)[C@@H](NC(=O)[C@@H](NC(=O)[C@@H]1CCCN1C(=O)[C@H](Cc1cnc[nH]1)NC(=O)[C@@H]1CCCN1C(=O)CNC(=O)CCSSC[C@H](NC(=O)[C@H](CCCNC(=N)N)NC(=O)[C@H](CCCNC(=N)N)NC(=O)[C@H](CCCNC(=N)N)NC(=O)[C@H](CCCNC(=N)N)NC(=O)[C@H](CCCNC(=N)N)NC(=O)[C@H](CCCNC(=N)N)NC(=O)[C@H](CCCNC(=N)N)NC(=O)[C@H](CCCNC(=N)N)NC(=O)[C@H](CCCNC(=N)N)NC(=O)[C@H](CCCNC(=N)N)NC(=O)[C@H](CCCNC(=N)N)NC(C)=O)C(N)=O)C(C)(C)C)[C@@H](C)CC)C(C)(C)C)[C@@H](C)CC)[C@@H](C)O		95	
Dose-dependent effect	6.55	CC[C@H](C)[C@H](NC(=O)[C@@H](NC(=O)[C@@H](NC(=O)[C@@H](NC(=O)[C@@H]1CCCN1C(=O)[C@H](Cc1cnc[nH]1)NC(=O)[C@@H]1CCCN1C(=O)CN)C(C)(C)C)[C@@H](C)CC)C(C)(C)C)C(=O)N[C@H](C(=O)NCC(=O)N1CCC[C@H]1C(=O)N[C@@H](Cc1cnc[nH]1)C(=O)N[C@@H](CCC(=O)O)C(=O)N[C@@H](CCC(=O)O)C(=O)O)[C@@H](C)O (H-GPHP[Tle]I[Tle]ITGPHEE-OH)	7.37		
Dose-dependent effect	6.96	CC[C@H](C)[C@H](NC(=O)[C@@H](NC(=O)[C@@H](NC(=O)[C@@H](NC(=O)[C@@H]1CCCN1C(=O)[C@H](Cc1cnc[nH]1)NC(=O)[C@@H]1CCCN1C(=O)CN)C(C)(C)C)[C@@H](C)CC)C(C)(C)C)C(=O)N[C@H](C(=O)NCC(=O)N1[C@H](C(=O)N[C@@H](Cc2cnc[nH]2)C(=O)N[C@@H](CCC(=O)O)C(=O)N[C@@H](CCC(=O)O)C(=O)O)CSC1(C)C)[C@@H](C)O (H-GPHP[Tle]I[Tle]ITG[X1]HEE-OH)	8.59	95	Activity [5]: inactive; Stability (Serum [6]): 60%; Activity [7]: inactive; pKd [8]: 5.05; Activity (Albumin): Not Active; pKd [9]: < 4.82
		H-GPHAVAVAAGPHEE-OH	< 3.70		

Compound	inhibition (Homo sapiens)	pIC50 [2]	pKd [3]	inhibition (HeLa) [%]	other results
CC[C@H](C)[C@H](NC(=O)[C@@H](NC(=O)[C@@H]1CCCN1C(=O)[C@H](Cc1cnc[nH]1)NC(=O)[C@@H]1CCCN1C(=O)CN)C(C)C)C(=O)N[C@H](C(=O)N[C@H](C(=O)N[C@H](C(=O)NCC(=O)N1CCC[C@H]1C(=O)N[C@@H](Cc1cnc[nH]1)C(=O)N[C@@H](CCC(=O)O)C(=O)N[C@@H](CCC(=O)O)C(=O)O)C(C)O)[C@@H](C)CC)C(C)C (stereo not given in full)	Dose-dependent effect	5.39	6.32		half-life [1]: 1 h; Stability (Serum [4]): Unstable
